Published values pooled from the literature.
Each line is one published result; the experiments were not run side by side. In brackets after ≈: the same amount, converted by molar mass.
Organism: Pseudomonas aeruginosa

SMILES	effect on	method	strain	concentration	time	measurement	value
CC(C)(O/N=C(\C(=O)N[C@@H]1C(=O)N2C(C(=O)[O-])=C(C[n+]3ccccc3)CS[C@H]12)c1csc(N)n1)C(=O)O	microbial growth	–	PAO1	–	–	MIC90	4 µg/mL (≈ 7.32 µM)
CC(C)(O/N=C(\C(=O)N[C@@H]1C(=O)N2C(C(=O)[O-])=C(C[n+]3ccccc3)CS[C@H]12)c1csc(N)n1)C(=O)O	microbial growth	disc diffusion	–	2000 µg/mL	24 h	inhibition zone	9.5 mm
CC(C)NCC(COc1cccc2ccccc12)OC(=O)C=Cc1ccc(O)c(O)c1 (stereo not drawn)	microbial growth	broth dilution	ATCC27853	–	–	MIC	64 µg/mL
COc1cc(C#C[C@H](O)CC(C)C)ccc1O	microbial growth	absorbance	–	100 µM	24 h	activity vs control	98%
COc1cc(C=Nc2ccccc2Br)ccc1O	microbial growth	disc diffusion	–	2000 µg/mL	24 h	inhibition zone	14.2 mm
Cc1[nH]c(C(=O)Nc2ccc(C(=O)NCC(=O)O)cc2N2CCNCC2)c(Cl)c1Cl.Cl	microbial growth	broth dilution	ATCC27853	–	–	MIC	> 32 µg/mL
COc1cccc(C(=O)C#Cc2ccc(O)c(OC)c2)c1	microbial growth	absorbance	–	100 µM	24 h	activity vs control	82%
Cc1[nH]c(C(=O)Nc2ccc(-c3n[nH]c(=O)o3)cc2N2CCC[C@H](N)C2)c(Cl)c1Cl.Cl	microbial growth	broth dilution	ATCC27853	–	–	MIC	16 µg/mL
CC1CCC(C(C)C)C(OC(=O)C=Cc2ccc(O)c(O)c2)C1 (stereo not drawn)	microbial growth	broth dilution	ATCC27853	–	–	MIC	2 µg/mL
COc1cc(C#CC(=O)CC(C)C)ccc1O	microbial growth	absorbance	–	100 µM	24 h	activity vs control	87%
Nc1ccccc1OC(=O)C=Cc1ccc(O)c(O)c1	microbial growth	broth dilution	ATCC27853	–	–	MIC	32 µg/mL
Cl.N[C@@H]1CCN(c2cc(C(=O)NCC(=O)O)ccc2NC(=O)c2cc(Br)c(Br)[nH]2)C1	microbial growth	broth dilution	ATCC27853	–	–	MIC	> 32 µg/mL
COc1cc(C#CC(=O)c2ccccc2Cl)ccc1O	microbial growth	absorbance	–	10 µM	24 h	activity vs control	98%
C[C@@H](O)[C@H]1C(=O)N2C(C(=O)O)=C(S[C@@H]3CN[C@H](C(=O)N(C)C)C3)[C@H](C)[C@H]12	microbial growth	broth dilution	ATCC27853	–	20 h	MIC	< 0.5 µg/mL
COc1cccc(C(O)C#Cc2ccc(O)c(OC)c2)c1 (stereo not drawn)	microbial growth	absorbance	–	10 µM	24 h	activity vs control	96%
Cc1[nH]c(C(=O)Nc2ccc(C(=O)NCC(=O)O)cc2N2CCN(C(=O)OC(C)(C)C)CC2)c(Cl)c1Cl	microbial growth	broth dilution	ATCC27853	–	–	MIC	> 32 µg/mL
O=C(O)c1cn(C2CC2)c2cc(N3CCNCC3)c(F)cc2c1=O	microbial growth	–	ATCC27853	–	–	MIC	2 µM
COc1cc(C#CC(=O)C2CCCCC2)ccc1O	microbial growth	absorbance	–	100 µM	24 h	activity vs control	80%
Cc1ccccc1NC(=O)C=Cc1ccc(O)c(O)c1	microbial growth	broth dilution	ATCC27853	–	–	MIC	8 µg/mL
C[C@H]1COc2c(N3CCN(C)CC3)c(F)cc3c(=O)c(C(=O)O)cn1c23	microbial killing	–	ATCC47085	–	–	MBC	7.81 µg/mL (≈ 21.6 µM)
COc1cc(-c2[nH]nnc2C(=O)c2ccccc2)ccc1O	microbial growth	absorbance	–	10 µM	24 h	activity vs control	95%
Cc1[nH]c(C(=O)Nc2ccc(C(=O)NCC(=O)O)cc2N2CC[C@@H](N)C2)c(Cl)c1Cl.Cl	microbial growth	broth dilution	ATCC27853	–	–	MIC	> 32 µg/mL
C[C@@H](O)[C@H]1C(=O)N2C(C(=O)O)=C(SCCN=CN)C[C@H]12	microbial growth	disc diffusion	–	2000 µg/mL	24 h	inhibition zone	17 mm
CC(C)(C)OC(=O)N[C@H]1CCN(c2cc(C(=O)NCC(=O)O)ccc2NC(=O)c2cc(Br)c(Br)[nH]2)C1	microbial growth	broth dilution	ATCC27853	–	–	MIC	> 32 µg/mL
O=C(C=Cc1ccc(O)c(O)c1)Oc1cccc2cccnc12	microbial growth	broth dilution	ATCC27853	–	–	MIC	4 µg/mL
COc1cc(C#CC(O)c2ccccc2)ccc1O (stereo not drawn)	microbial growth	absorbance	–	100 µM	24 h	activity vs control	82%
Cc1[nH]c(C(=O)Nc2ccc(C(=O)NCC(=O)O)cc2N2CC[C@H](NC(=O)OC(C)(C)C)C2)c(Cl)c1Cl	microbial growth	broth dilution	ATCC27853	–	–	MIC	> 32 µg/mL
